PAFAH1B2 inh = PAFAH1B2 (human) inhibition; P68402; recombinant PAFAH1B2, FP-rhodamine activity probe, fluorescence polarization; inhibition, % at 3.39 µM; 340,000 tested, 1.2% active; AID 492953;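 active means inhibition above the mean of all tested compounds plus 3 SD, cut at about 24% in these data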
Target sequence (P68402 whole entry, looked up): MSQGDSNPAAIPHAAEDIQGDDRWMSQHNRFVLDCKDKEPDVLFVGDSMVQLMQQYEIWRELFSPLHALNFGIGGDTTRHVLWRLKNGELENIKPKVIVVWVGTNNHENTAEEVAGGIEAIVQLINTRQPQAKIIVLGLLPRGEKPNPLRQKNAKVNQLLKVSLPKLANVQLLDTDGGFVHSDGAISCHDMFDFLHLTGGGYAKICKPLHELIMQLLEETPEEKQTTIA
NR3A LBD binder = modulates the human NR3A ligand-binding domain. NR3A LBD differential scanning fluorimetry, Tm shift; 0% = protein alone, 100% = glycine-bound protein. Tm shift relative to glycine control, % at 25 µM. 340,000 tested, 2.5% active;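 active means melting temperature shift of at least 10% of the positive control shift, at one fixed dose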
PAFAH1B3 inh = blocks human PAF acetylhydrolase 1B catalytic subunit 3 | Q15102 | recombinant PAFAH1B3, FP-rhodamine probe, fluorescence polarization | inhibition, % at 3.39 µM | 340,000 tested, 0.28% active;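 active means inhibition above the screen-wide average of all tested compounds plus 3 SD, cut at about 25% in these data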
Target sequence (Q15102 whole entry, looked up): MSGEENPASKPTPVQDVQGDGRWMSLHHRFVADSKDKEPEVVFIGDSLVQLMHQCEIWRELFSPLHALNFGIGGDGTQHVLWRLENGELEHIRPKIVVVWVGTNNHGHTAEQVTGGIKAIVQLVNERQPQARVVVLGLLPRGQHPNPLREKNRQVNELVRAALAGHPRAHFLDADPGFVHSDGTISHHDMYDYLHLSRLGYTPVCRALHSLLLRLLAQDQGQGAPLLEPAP
PAFAH2 inh = inhibitors of human PAFAH2 | Q99487 | recombinant PAFAH2, FP-rhodamine activity probe, fluorescence polarization | inhibition, % at 3.39 µM | 340,000 tested, 0.99% active | AID 492956;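 active means inhibition above the mean over all tested compounds plus 3 SD, cut at about 30% in these data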;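 further: inhibitors block probe labeling of enzyme so polarization drops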
pPAFAH inh = inhibitors of human plasma PAF acetylhydrolase (pPAFAH); recombinant pPAFAH, FP-rhodamine probe fluorescence polarization; 330,000 tested, 1.5% active; AID 463082; inhibition, % at 3.39 µM; Q13093;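 active means inhibition above the mean inhibition across the screen plus 3 SD, cut at about 25% in these data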;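 further: inhibitors block binding of the rhodamine activity-based probe so polarization drops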
UCH37 inh = human UCH37 deubiquitinating enzyme inhibition; Q9Y5K5; purified proteasome/UCH37, Ub-AMC cleavage fluorescence; inhibition, % (no concentration beside the values); 330,000 tested, 0.33% active; AID 588478;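 active means mean inhibition over replicate wells above about 20%, limit read from the data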
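assay system = human UCH37 enzyme supplied as purified proteasome complex | amount = proteasome at 0.15 nM in the dispensed enzyme solution | schedule = 30 min compound-proteasome preincubation then 25 min substrate reaction, room temperature | measured by = fluorescence, ex 355 nm, em 460 nm | benchmarks = no-proteasome wells (full inhibition) and compound-free wells (no inhibition)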
PAFAH2 confirm = PAFAH2 (human) inhibition, confirmed; shares compounds with PAFAH2 inh; recombinant PAFAH2, FP-rhodamine activity probe, fluorescence polarization; inhibition, % at 3.39 µM; 2,300 tested, 65% active;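 active means mean inhibition over three repeats above a set limit taken from the earlier primary screen, cut at about 30% in these data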;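 further: inhibitor blocks binding of rhodamine activity probe so polarization falls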
A number is an active result. A selection: hits, their analogues and other compounds. The true share with any hit is near 4.8%.

`NC(=O)COC(=O)c1ccccc1SCC(=O)NC1CCCCCCC1` gave PAFAH1B2 inh inactive, NR3A LBD binder inactive, PAFAH1B3 inh inactive, PAFAH2 inh 38.5, pPAFAH inh inactive, UCH37 inh inactive and PAFAH2 confirm 37.4.
`CC(Cc1ccccc1)=NNC(=O)CNC(=O)c1ccc(F)cc1` gave UCH37 inh inactive.
For Nc1nonc1-n1nnc(C(=O)NN=Cc2ccc(OCc3ccccc3F)cc2)c1CNc1ccccc1 the results were UCH37 inh inactive.
Screening O=C(COC(=O)/C=C/c1ccc(OC(F)F)cc1)NC1CCCCCCC1 returned PAFAH1B2 inh inactive, NR3A LBD binder inactive, PAFAH1B3 inh inactive, PAFAH2 inh 66.1, pPAFAH inh inactive, UCH37 inh inactive and PAFAH2 confirm 71.4.
Cc1oc(-c2ccccc2)nc1C(=O)Nc1nccs1 was read as PAFAH1B2 inh inactive, NR3A LBD binder inactive, PAFAH1B3 inh inactive, PAFAH2 inh 31.9, pPAFAH inh inactive, UCH37 inh inactive and PAFAH2 confirm inactive.
Screening O=C(OCCCN=C1NS(=O)(=O)c2ccccc21)c1cccs1 returned PAFAH1B2 inh inactive, NR3A LBD binder inactive, PAFAH1B3 inh inactive, PAFAH2 inh inactive, pPAFAH inh inactive and UCH37 inh inactive.
For Cc1ccc(C(=O)O/N=C2\CCS(=O)(=O)c3sccc32)cc1 the results were PAFAH1B2 inh inactive, NR3A LBD binder inactive, PAFAH1B3 inh inactive, PAFAH2 inh 88, pPAFAH inh inactive and PAFAH2 confirm 83.
Cc1ccc(S(=O)(=O)N/N=C\c2ccc(Cl)c([N+](=O)[O-])c2)cc1 was read as PAFAH1B2 inh inactive, NR3A LBD binder inactive, PAFAH1B3 inh inactive, PAFAH2 inh inactive and pPAFAH inh inactive.
For COc1ccc(Br)cc1C=NNC(=O)CN1CCN(Cc2ccccc2)CC1 the results were UCH37 inh inactive.
CC1CCCCN1C(=O)/C(=C\c1ccccc1)c1ccccc1 (centres undefined) was read as PAFAH1B2 inh inactive, NR3A LBD binder inactive, PAFAH1B3 inh inactive, PAFAH2 inh 38, pPAFAH inh inactive, UCH37 inh inactive and PAFAH2 confirm inactive.
`Cc1cc(C)c(NC(=O)COC(=O)C23CC4CC(CC(O)(C4)C2)C3)c(Cl)c1` gave PAFAH1B2 inh inactive, NR3A LBD binder inactive, PAFAH1B3 inh inactive, PAFAH2 inh 47, pPAFAH inh inactive, UCH37 inh inactive and PAFAH2 confirm 34.
`CC(=O)c1c(C)[nH]c(C(=O)OCC(=O)Nc2cccc(S(=O)(=O)N(C)C)c2)c1C` gave PAFAH1B2 inh inactive, NR3A LBD binder inactive, PAFAH1B3 inh inactive, PAFAH2 inh 31, pPAFAH inh inactive, UCH37 inh inactive and PAFAH2 confirm 31.
Cc1cc(C(=O)O)ccc1-c1ccc(/C=C2\NC(=O)N(Cc3ccccc3Cl)C2=O)o1 was read as PAFAH1B2 inh inactive, NR3A LBD binder inactive, PAFAH1B3 inh inactive, PAFAH2 inh 33, pPAFAH inh inactive, UCH37 inh inactive and PAFAH2 confirm inactive.
`CC(=O)Oc1ccc2occ(C=Nc3cc(=O)[nH]c(=S)[nH]3)c(=O)c2c1` gave UCH37 inh inactive.
For O=C(COC(=O)c1ccco1)Nc1ccc(Br)cc1 the results were PAFAH1B2 inh inactive, NR3A LBD binder 11, PAFAH1B3 inh inactive, PAFAH2 inh 77, pPAFAH inh inactive, UCH37 inh inactive and PAFAH2 confirm 69.
Cc1ccccc1C(=O)Nc1cccc(C(=O)NN=Cc2ccc3c(c2)OCO3)c1 was read as UCH37 inh inactive.
Screening COc1cc(OC)cc(C(=O)OCC(=O)NC(C)CCc2ccccc2)c1 (centres undefined) returned PAFAH1B2 inh inactive, NR3A LBD binder inactive, PAFAH1B3 inh inactive, PAFAH2 inh inactive, pPAFAH inh inactive and UCH37 inh inactive.
`COc1cc(/C=C/C(=O)OCC(=O)N2CC3(C)CC2CC(C)(C)C3)ccc1O` (centres undefined) gave PAFAH1B2 inh inactive, NR3A LBD binder inactive, PAFAH1B3 inh inactive, PAFAH2 inh 42, pPAFAH inh inactive, UCH37 inh inactive and PAFAH2 confirm inactive.

Bioassay records from PubChem BioAssay.
